These entries were drawn from the full list.
Apaf-1 act: human Apaf-1 activation; hit rate 0.31% among 330,000; activity change, negative = activation, % at 20 µM; O14727; Apaf-1 apoptosome caspase-3 activation, DEVD-Rh110 fluorescence; stronger effect = lower value;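 active = activity change at or below -40% at 20 µM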
Target sequence (O14727 whole entry, looked up): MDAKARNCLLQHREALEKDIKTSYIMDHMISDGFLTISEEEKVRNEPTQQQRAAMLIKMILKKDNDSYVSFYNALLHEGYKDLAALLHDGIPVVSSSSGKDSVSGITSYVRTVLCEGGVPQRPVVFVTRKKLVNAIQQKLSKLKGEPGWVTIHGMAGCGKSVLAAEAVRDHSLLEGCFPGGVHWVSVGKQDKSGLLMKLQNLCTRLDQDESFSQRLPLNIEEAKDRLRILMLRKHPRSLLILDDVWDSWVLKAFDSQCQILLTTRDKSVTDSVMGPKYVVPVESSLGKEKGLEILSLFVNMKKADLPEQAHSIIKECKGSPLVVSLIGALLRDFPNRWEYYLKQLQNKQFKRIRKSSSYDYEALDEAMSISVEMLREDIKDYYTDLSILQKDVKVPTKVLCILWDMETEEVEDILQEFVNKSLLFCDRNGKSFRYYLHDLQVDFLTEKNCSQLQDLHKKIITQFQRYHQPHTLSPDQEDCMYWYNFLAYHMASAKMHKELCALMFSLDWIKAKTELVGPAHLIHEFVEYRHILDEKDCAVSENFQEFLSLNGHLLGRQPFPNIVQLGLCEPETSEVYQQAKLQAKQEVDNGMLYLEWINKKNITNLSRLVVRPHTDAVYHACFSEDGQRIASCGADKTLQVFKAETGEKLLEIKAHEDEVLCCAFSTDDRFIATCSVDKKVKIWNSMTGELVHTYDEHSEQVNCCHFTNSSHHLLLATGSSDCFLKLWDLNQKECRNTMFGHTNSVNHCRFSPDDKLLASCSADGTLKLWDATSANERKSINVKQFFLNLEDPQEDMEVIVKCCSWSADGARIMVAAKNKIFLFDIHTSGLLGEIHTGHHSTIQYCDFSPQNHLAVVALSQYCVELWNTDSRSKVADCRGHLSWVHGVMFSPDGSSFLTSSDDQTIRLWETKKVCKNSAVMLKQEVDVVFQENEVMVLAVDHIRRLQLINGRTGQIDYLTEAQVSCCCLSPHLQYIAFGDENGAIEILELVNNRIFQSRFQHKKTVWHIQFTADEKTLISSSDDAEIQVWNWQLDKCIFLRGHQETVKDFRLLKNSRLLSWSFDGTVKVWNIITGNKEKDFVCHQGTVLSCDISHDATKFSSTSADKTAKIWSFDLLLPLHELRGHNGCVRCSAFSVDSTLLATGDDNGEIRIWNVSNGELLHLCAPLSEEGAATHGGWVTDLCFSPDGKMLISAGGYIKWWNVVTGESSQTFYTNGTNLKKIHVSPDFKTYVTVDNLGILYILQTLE
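Assay system – biochemical Apaf-1 apoptosome reconstitution · Medium – 20 mM HEPES buffer, pH 7.5, containing CHAPS and BSA · Incubation – 30 min preincubation, 50 min reaction, room temperature · Measured by – Caspase-3-released Rh110 fluorescence, 540 nm emission, 480 nm excitation · Read-out – Caspase-3 cleavage activity downstream of Apaf-1 activation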
Rh110 interf act: Rh110 signal interference in Apaf-1 activator counter-screen | fluorescence interference (activity change), % at 20 µM, hits read low | AID 504616 | 980 tested, under 10 active | shares compounds with Apaf-1 act | Rh110 fluorescence interference, quenched caspase reaction, Ex480/Em540;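 active = mean activity change at or below -40% when tested at 20 µM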
Apaf-1 act conf: Apaf-1 (human) activation, single-dose confirmed | shares compounds with Apaf-1 act | reconstituted apoptosome caspase-3 activity, DEVD-Rh110 fluorescence; stronger effect = lower value | activity change, negative = activation, % at 20 µM | hit rate 5% among 980;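 active = mean activity change at or below -40%, meaning activation of 40% or more, at 20 µM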
Active calls of the source: *; . = not tested or not shown.

SMILES | Apaf-1 act | Rh110 interf act | Apaf-1 act conf
Cc1ccc(NS(=O)(=O)c2ccc(NC(=O)C3CCCO3)cc2)cc1 (stereo not given) | -52* | 6 | 12
CCOc1ccc(-n2nc3ccc(N)cc3n2)cc1 | 84 | . | .
COc1ccc(/C=C2/C(=O)N(c3ccccc3)N=C2C)cc1 | 96 | . | .
COc1ccc2c3c(cccc13)N(C)N=C2C | 73 | . | .
CN(C)S(=O)(=O)c1cccc(NC(=O)COC(=O)/C=C/c2ccco2)c1 | 95 | . | .
O=C1C(Nc2ccccc2)=C(N2CCCCC2)C(=O)c2ccccc21 | 93 | . | .
Nc1ccc(C(=O)O)cc1 | -5 | . | .
CN(C)CCCNC(=O)C[C@H]1C[C@H](C(=O)N2CCCCC2)[C@@]2(CCc3ccccc3)c3[nH]c4cc(-c5ccco5)ccc4c3CCN2C1=O | 72 | . | .
COc1ccc(/C=N/Nc2cc(N3CCCC3)nc(N3CCCC3)n2)cc1 | 93 | . | .
O=C1C=C(N2CCOCC2)c2ccccc2C1=O | 98 | . | .
C/C(=N\NC(=O)c1nnn(-c2nonc2N)c1-c1cccs1)c1ccc(C)cc1 | -44* | 8 | 7
Cc1ccc(S(=O)(=O)NCc2ccccc2)cc1C(=O)N1CCN(c2ccccc2)CC1 | 58 | . | .
N#Cc1ccccc1OCC(=O)OCC(=O)N1CCCC1 | -110* | 11 | 15
Oc1ccc(N=Cc2ccc(O)c(O)c2)cc1 | 75 | . | .
O=C(Nc1cccc(-n2cnnn2)c1)c1ccc(C(F)(F)F)cc1 | -67* | 4 | 0
CCN1CCN(CCCNC(=O)c2ccc(/C=C3/Oc4ccccc4N(Cc4cccc(C)c4)C3=O)cc2)CC1 | 47 | . | .
CC(C)=CCC/C(C)=C/CNC(=O)C[C@H]1C[C@H](C(=O)N2CCOCC2)[C@@]2(C)c3[nH]c4cc(-c5ccco5)ccc4c3CCN2C1=O | 44 | . | .
CN1CCN(C2Cc3cc(F)ccc3Sc3ccc(Cl)cc32)CC1 (stereo not given) | -78* | 7 | 7
Cc1ccc(-c2nn3c(C)nnc3c3ccccc23)cc1S(=O)(=O)NCc1ccccc1 | 48 | . | .
Cc1noc(NS(=O)(=O)c2ccc(N/C=C\C(=O)c3ccc(F)cc3)cc2)c1C | -111* | -3 | 21
O=C(OCc1nc2ccccc2s1)c1ccc([N+](=O)[O-])o1 | 69 | . | .
Cc1ccc2ccc(C3C(=O)c4ccccc4C3=O)nc2c1 | -170* | 10 | 8
CCCCC(CCC(=O)Nc1cc([N+](=O)[O-])ccc1O)C(=O)O (stereo not given) | -227* | 11 | 20
CCN1CCN(Cc2ccc(NC(=O)c3ccc(C)c(NC(=O)c4csc(-c5ccncc5)n4)c3)cc2C(F)(F)F)CC1 | 59 | . | .
O=C(NCC(c1ccco1)N1CCN(c2ccc(F)cc2)CC1)c1ccc2c(c1)OCO2 (stereo not given) | -155* | -2 | 16
SMILES | Apaf-1 act | Rh110 interf act | Apaf-1 act conf
Cc1nc2ccc(Cl)cc2c(-c2ccccc2Cl)c1CC(=O)O | -42* | -5 | 17
CN1CCN(c2ccc(NC(=O)COc3ccccc3)cc2Cl)CC1 | 49 | . | .
C#CCOCCOCCOCCNc1nc(N2CCN(C(=O)[C@H]([C@@H](C)CC)n3cc([C@@H](N)CO)nn3)CC2)nc(N2CCN(C(=O)[C@H](Cc3cc4ccccc4[nH]3)n3cc([C@@H](N)Cc4ccc(O)cc4)nn3)CC2)n1 | 57 | . | .
CCCn1nc(C(=O)Nc2ccc(-n3cnnn3)cc2)c2ccccc2c1=O | 71 | . | .
CNc1cc(C)c(C#N)c2nc3ccccc3n12 | -58* | 7 | 3
COc1ccc2c(c1)CC/C(=C\Nc1ccc3c(c1)OCO3)C2=O | 78 | . | .
CCOC(=O)c1c(NC(=O)CN2CCN(C(=O)c3ccco3)CC2)sc2c1CCCC2 | 48 | . | .
Cc1cccc(NC(=O)c2ccccc2OCC(=O)N2CCOCC2)c1C | -546* | 20 | 14
COc1ccc(CCn2c(N)c(C#N)c3nc4ccccc4nc32)cc1OC | 60 | . | .
CSc1ncccc1C(=O)NCCc1ccc(Cl)cc1 | -99* | -2 | 9
CN(C)CCC(c1ccc(Cl)cc1)c1ccccn1 (stereo not given) | -9 | . | .
O=C1C=C(Nc2ccccc2O)c2ccccc2C1=O | 96 | . | .
CCOC(=O)C1CCN(C2=C(NS(=O)(=O)c3ccc(Br)cc3)C(=O)c3ccccc3C2=O)CC1 | 68 | . | .
O=C(COc1ccc(-c2ccccc2)cc1)NNC(=O)Nc1ccc(F)cc1F | -54* | 4 | 16
OC(CNCC1CCCO1)Cn1c2ccc(Cl)cc2c2cc(Cl)ccc21 (stereo not given) | 43 | . | .
COc1ccc(CCN(C)C(=O)C2CC(=O)N(Cc3ccc(C)cc3)C2)cc1OC (stereo not given) | 56 | . | .
CC(C)C(=O)Nc1cccc(-c2cn3ccsc3n2)c1 | 67 | . | .
N#C/C(=N/Nc1ccccc1[N+](=O)[O-])C(N)=S | -40* | 10 | 4
Cc1cc(NC(=O)CCSc2ccccc2)ccc1Br | -65* | 15 | 22
CC(=O)c1ccc2c(c1)C1C=CCC1C(c1ccncc1)N2 (stereo not given) | 60 | . | .
C[N+]1(C)CCC(=C2c3ccccc3CC(=O)c3sccc32)CC1 | 57 | . | .
CCCC[n+]1ccn(C2=C([O-])c3ccccc3C(=O)/C2=N\S(=O)(=O)c2ccccc2)c1 | 59 | . | .
COc1ccc(CCNC(=O)c2ccc3nc(-c4ccco4)c(-c4ccco4)nc3c2)cc1OC | 56 | . | .
O=C(NCCCn1ccnc1)c1cn(Cc2ccc(F)cc2)nn1 | -41* | 4 | 0
O=C(O)CCCNc1cc(N2CCN(C(=O)c3ccco3)CC2)c2noc3c2c1C(=O)c1ccccc1-3 | 60 | . | .
SMILES | Apaf-1 act | Rh110 interf act | Apaf-1 act conf
Cc1cnc(NC(=O)C2=C(O)c3ccccc3S(=O)(=O)N2C)s1 | -2 | . | .
CCOc1ccc(OCCSc2ccc(S(=O)(=O)N3CCN(C)CC3)cn2)cc1 | 55 | . | .
Nc1c(C(=O)NCc2ccco2)c2nc3ccccc3nc2n1CCc1ccc(F)cc1 | 78 | . | .
O=C(NNc1cc(N2CCOCC2)nc(N2CCOCC2)n1)c1ccc(Cl)cc1Cl | 47 | . | .
CCOc1ccc(NS(=O)(=O)c2cc(C(=O)NCCCN3CCOCC3)ccc2C)cc1 | 65 | . | .
CCC(CO)Oc1cc(NCc2ccccc2OC)c2ncn(C(C)C)c2c1 (stereo not given) | 61 | . | .
NC(=O)CSc1nc2c(sc3ccccc32)c(=O)n1CCCN1CCOCC1 | -236* | 4 | 7
O=C(NCc1ccccn1)c1cccc(NS(=O)(=O)c2cccc(F)c2)c1 | -43* | 0 | 9
Cc1c(Cc2ccccc2)sc(/N=C/c2c(O)ccc3ccccc23)c1C(N)=O | -63* | 11 | 23
CCCC1=Nc2cc(C(=O)NCCCOCC)ccc2Sc2ccccc21 | 45 | . | .
CN1Cc2c(N3CCOCC3)nc3sc(C(=O)c4ccc(Br)cc4)c(N)c3c2CC1(C)C | 56 | . | .
c1cc2cn[nH]c2cc1NC1CCCCCC1 | 53 | . | .
CCOC(=O)C1=C(C)OC2(O)c3ccccc3C(=O)C12O (stereo not given) | 88 | . | .
Cn1c2c(c(=O)n(C)c1=O)CN(CCCN1CCOCC1)CN2 | -59* | 7 | 2
COc1ccc(N=CC2=C(Nc3ccc(OC)cc3)c3c(C)nn(-c4ccccn4)c3CC2)cc1 | 93 | . | .
CC1=C(CC(=O)c2ccccc2)C(=O)c2ccccc2C1=O | 45 | . | .
COCCN(C(=O)COC(=O)/C=C/c1ccc(C(F)(F)F)cc1)c1c(N)n(Cc2ccccc2)c(=O)[nH]c1=O | 44 | . | .
CCC(C)c1ccc(NC(=O)C2CCN(c3ncccn3)CC2)cc1 (stereo not given) | -122* | 11 | 16
C/C=C(\C)C(=O)NCCN1C2=NC[C@@H](Cc3ccccc3)N2C[C@@H]1Cc1ccc(OC)cc1 | 40 | . | .
Cc1cc2cc(CNC(=O)Nc3ccc(Cl)c(Cl)c3)ccc2n1C | 62 | . | .
CCCC(CCC)C(=O)O | -6 | . | .

Assay outcomes deposited in PubChem BioAssay by Sanford-Burnham Center for Chemical Genomics.
